SMILES strings stand for the structures.

Series [1] is described as follows: Therapeutic index, measured by whole cell assay. The settings on record: read-out: Therapeutic index. The method, boiled down: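 Ratio of cytotoxicity IC50 to HIV replication IC50 in H9 cells; cut-off of 3 counts as positive. Toxicity: uninfected H9 at 2×10^4 cells/well, 3-5 compound concentrations in quadruplicate, 5 days at 37 °C, 5% CO2, media and compound renewed day 3, viable cells counted by trypan blue exclusion. Antiviral IC50 from HIV-1 IIIB p24 ELISA at day 5.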

In series [2] the test system is Human immunodeficiency virus 1. Description: Inhibition of HIV replication in H9 cells. The settings on record: Human immunodeficiency virus 1, H9. The class given is functional, organism-based. In short, it runs like this: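 H9 cells (RPMI 1640 + 10% IFCS) infected with HIV-1 IIIB at three virus concentrations (0.5 log10 dilutions; most dilute ~5-10 infectious units/well), seeded 2×10^4 cells/well. 3-5 compound concentrations, 0.5% DMSO final, quadruplicate, 5 days at 37 °C, 5% CO2; media and compound renewed day 3. Day-5 supernatant p24 ELISA; IC50 for ≥2 viral doses, 3-5 assays, mean of n.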

For series [3], the system named is SW480. Put plainly: The compound was tested for inhibition of HIV-1 replication in SW480 cells using HIV tat assay; Not active at 37 mM. Type of series: functional, cell-based, Homo sapiens. The method, boiled down: (§1)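 SW480 colon carcinoma cells at 70-80% confluence, calcium phosphate co-transfected with HIV-1 LTR-CAT (pBennCAT) plus pSV2tat, total DNA adjusted with salmon sperm DNA. Compound (from DMSO stock diluted 100-fold in DMEM + 10% IFCS) added 5 h post-transfection, duplicate wells, 48 h at 37 °C. CAT activity read with [14C]chloramphenicol, 2 h. Selectivity check against SV40-promoter CAT. IC50 from logit dose-response curves, 3-5 experiments, 95% confidence limits.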

Series [4] has as its system SW480. Put plainly: The compound was tested for inhibition of HIV-1 replication in SW480 cells using HIV tat assay; Not active at 123 mM. The class given is functional, cell-based, Homo sapiens. In short, it runs like this: as §1
Series [5] concerns SW480. Put plainly: The compound was tested for inhibition of HIV-1 replication in SW480 cells using HIV tat assay; Not active at 100 mM. The class given is functional, cell-based, Homo sapiens. In short, it runs like this:
as §1

Series [6] relates to SW480. Description: The compound was tested for inhibition of HIV-1 replication in SW480 cells using HIV tat assay; Not active at 80 mM. Type of series: functional, cell-based, Homo sapiens.
Series [7] concerns SW480. Description: The compound was tested for inhibition of HIV-1 replication in SW480 cells using HIV tat assay; Not active at […]. The class given is functional, cell-based, Homo sapiens.
The test system of series [8] is SW480. Put plainly: The compound was tested for inhibition of HIV-1 replication in SW480 cells using HIV tat assay; Not active. The class given is functional, cell-based, Homo sapiens.
The test system of series [9] is SW480. Description: The compound was tested for inhibition of HIV-1 replication in SW480 cells using HIV tat assay; Not active at 90 mM. Type of series: functional, cell-based, Homo sapiens.
The subject of series [10] is SW480. Description: The compound was tested for inhibition of HIV-1 replication in SW480 cells using HIV tat assay; Not active at 32 mM. The class given is functional, cell-based, Homo sapiens. In short, it runs like this:
as §1

As for `C[C@@]12CCCC[C@@]1(O)[C@@H](Cl)C(=O)C(C(N)=O)C2` (some centres not stated), in series [1], the selectivity ratio came to 2. This molecule also gave a half-maximal inhibitory concentration (IC50) in [2] of 9300 nM. For `C[C@@]12CCCC[C@]13O[C@@H]3C(=O)C(C(N)=O)C2` (some centres not stated), in that order: 4.1 and 6400 nM.

Turning to `COc1ccc(NC(=O)C2CC(C)(C)C3OC3C2=O)cc1` (configuration not stated), the selectivity ratio in series [1] came out at 1.2. Further, inhibition in series [2] was half-maximal at 5200 nM (IC50). Regarding `COc1ccc(NC(=O)C2CC(C)(C)C=CC2=O)cc1` (configuration not stated), in the series on SW480 [3], the half-maximal inhibitory concentration (IC50) entry is reported as “Not Active”. With `CC1(C)C=CC(=O)C(C(=O)Nc2ccccc2)C1` (configuration not stated), in the series with SW480 [4], the 50% inhibitory concentration (IC50) result is recorded as “Not Active”. For `C[C@@]12CCCCC1=CC(=O)C(C(=O)Nc1ccccc1)C2` (some centres not stated), in the series on SW480 [5], the IC50 entry is “Not Active”.

Take `C[C@@]12CCCC[C@]13O[C@@H]3C(=O)C(C(=O)Nc1ccccc1)C2` (some centres not stated): the selectivity ratio in [1] came out at 3.8. Moreover, half-maximal inhibition in series [2] (IC50) required 2100 nM. `C[C@@]12CCCC[C@]13O[C@@H]3C(=O)C(C#N)C2` (some centres not stated): the selectivity ratio in series [1] worked out at 3. Moreover, the IC50 in series [2] is 11000 nM.

On to `CC1(C)CC(C(=O)Nc2c(Cl)cccc2Cl)C(=O)C2OC21` (configuration not stated), for which the selectivity ratio in [1] is 2.3. Moreover, the 50% inhibitory concentration (IC50) in series [2] turned out to be 2700 nM. As for `COc1ccc(NC(=O)C2C[C@]3(C)CCCC[C@]34O[C@@H]4C2=O)cc1` (some centres not stated), the selectivity ratio in series [1] came out at 1.3. Half-maximal inhibition in [2] (IC50) required 8500 nM. Regarding `CC(=O)O[C@H]1CCC2C3CCC4=CC(=O)C(C(N)=O)C[C@]4(C)C3CC[C@@]21C` (some centres not stated), in the series on SW480 [6], the concentration for half-maximal inhibition (IC50) entry is reported as “Not Active”. Take `C[C@]12CCC3C(CC[C@@]45O[C@@H]4C(=O)C(S(C)(=O)=O)C[C@]35C)C1CC[C@@H]2O` (some centres not stated): the selectivity ratio in series [1] was determined as 3.9. The molecule further showed an IC50 in series [2] of 1400 nM. The matching figures for `COC(=O)C1C[C@]2(C)[C@H]3CC[C@]4(C)[C@@H](O)CC[C@H]4[C@@H]3CC[C@]23O[C@@H]3C1=O` (some centres not stated): 4.5 and 2400 nM.

For the molecule `C[C@]12CC[C@H]3[C@@H](CC[C@@]45O[C@@H]4C(=O)C(C(N)=O)C[C@]35C)[C@@H]1CC[C@@H]2O` (some centres not stated), the selectivity ratio in series [1] came to 6.5. Further, half-maximal inhibition in series [2] (IC50) required 1200 nM. Take `CC(=O)O[C@H]1CC[C@H]2[C@@H]3CCC4CC(=O)C(C(N)=O)C[C@]4(C)[C@H]3CC[C@]12C` (some centres not stated): the IC50 result with SW480 [6] is “Not Active”. With `C[C@]12CC[C@H]3[C@@H](CC[C@@]45O[C@@H]4C(=O)C(S(=O)(=O)c4ccccc4)C[C@]35C)[C@@H]1CC[C@@H]2O` (some centres not stated), the selectivity ratio in series [1] was found to be 2.6. The IC50 in [2] was 1600 nM. With `C[C@]12CC[C@H]3[C@@H](CC[C@]45O[C@H]4C(=O)CC[C@]35C)[C@@H]1CC[C@@H]2O`, in the series on SW480 [7], the IC50 entry is recorded as “Not Active”. As for `COC(=O)C1C[C@]2(C)[C@H]3CC[C@]4(C)[C@@H](OC(C)=O)CC[C@H]4[C@@H]3CC[C@]23O[C@@H]3C1=O` (some centres not stated), the selectivity ratio in [1] worked out at 3.1. This molecule showed a concentration for half-maximal inhibition (IC50) in series [2] of 1400 nM. In the case of `CC(=O)O[C@H]1CC[C@H]2[C@@H]3CC[C@@]45O[C@@H]4C(=O)C(C(N)=O)C[C@]5(C)[C@H]3CC[C@]12C` (some centres not stated), the selectivity ratio in series [1] came to 1.6. In series [2], it took 2400 nM to reach half-maximal inhibition (IC50). Turning to `CC(=O)O[C@H]1CC[C@H]2[C@@H]3CC[C@@]45O[C@@H]4[C@@H](O)[C@@H](C(N)=O)C[C@]5(C)[C@H]3CC[C@]12C`, the half-maximal inhibitory concentration (IC50) result with SW480 [6] is listed as “Not Active”.

`CC(=O)O[C@H]1CC[C@H]2[C@@H]3CC[C@@]45O[C@@H]4C(=O)C(S(C)(=O)=O)C[C@]5(C)[C@H]3CC[C@]12C` (some centres not stated): in [1], the selectivity ratio amounted to 4.3. In [2], this molecule gave a half-maximal inhibitory concentration (IC50) of 300 nM. In the case of `C[C@]12CC[C@H]3[C@@H](CC[C@@]45O[C@@H]4[C@H](O)[C@H](C(N)=O)C[C@]35C)[C@@H]1CC[C@@H]2O`, in the series on SW480 [8], the IC50 entry is given as “Not Active”. `C[C@]12CC[C@H]3[C@@H](CCC4CC(=O)C(C(N)=O)C[C@@]43C)[C@@H]1CC[C@@H]2O` (some centres not stated): in the series on SW480 [9], the half-maximal inhibitory concentration (IC50) result was “Not Active”. On to `CC(=O)O[C@H]1CC[C@H]2[C@@H]3CC[C@@]45O[C@@H]4[C@H](O)[C@H](C(N)=O)C[C@]5(C)[C@H]3CC[C@]12C`, for which the IC50 result in the series with SW480 [6] is listed as “Not Active”. As for `C[C@]12CCCC[C@@]13O[C@H]3C(=O)C(C(N)=O)C2` (some centres not stated), the selectivity ratio in series [1] is 2.6. In series [2], this molecule registered an IC50 of 10300 nM. On to `C[C@@]12CCCC[C@@]1(O)[C@@H](Cl)C(=O)C(C(=O)Nc1ccccc1)C2` (some centres not stated), for which the selectivity ratio in [1] is 1.9. In series [2], this molecule yielded a half-maximal inhibitory concentration (IC50) of 3300 nM.

In the case of `CC1(C)C=CC(=O)C(C(=O)Nc2c(Cl)cccc2Cl)C1` (configuration not stated), in the series with SW480 [10], the half-maximal inhibitory concentration (IC50) result is on record as “Not Active”.

Take `C[C@]12CC(C(N)=O)C(=O)C=C1CCC1C2CC[C@@]2(C)C1CC[C@@H]2O` (some centres not stated): the IC50 entry in the series on SW480 [9] was “Not Active”. For `CC1(C)CC(C(=O)Nc2ccccc2)C(=O)C2OC21` (configuration not stated), the selectivity ratio in series [1] amounted to 1.4. The molecule also showed a concentration for half-maximal inhibition (IC50) in series [2] of 4300 nM.

For `COc1ccc(NC(=O)C2C[C@]3(C)CCCC[C@@]3(O)[C@@H](Cl)C2=O)cc1` (some centres not stated), in series [1], the selectivity ratio is 4.2. In series [2], this molecule gave an IC50 of 3300 nM.

Regarding `C[C@]12CCCC[C@@]13O[C@H]3C(=O)C(C#N)C2` (some centres not stated), in series [1], the selectivity ratio worked out at 3.8. In [2], the 50% inhibitory concentration (IC50) came to 25900 nM. Take `COc1ccc(NC(=O)C2C[C@]3(C)CCCCC3CC2=O)cc1` (some centres not stated): in the series with SW480 [5], the IC50 result is recorded as “Not Active”. Molecule `O=C1CN=C(c2ccc[nH]2)c2cc(Cl)ccc2N1` came in with an IC50 in series [2] of 600 nM.

These data come from ChEMBL document CHEMBL1128512, “Keto/enol epoxy steroids as HIV-1 Tat inhibitors: structure-activity relationships and pharmacophore localization” (J Med Chem, 1995).
